From ChEMBL document CHEMBL3297695, “Sesquiterpenoids from Pittocaulon filare” (2014) come the findings set out here.

For assay [1], the system named is Mus musculus. Briefly: Antiinflammatory activity against CD1 mouse ear edema model assessed as reduction of TPA-induced ear edema measured per ear administered topically 10 mins prior to TPA challenge measured after 4 hrs. The format is functional. In short, it runs like this:
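Male CD-1 mice (25−30 g), housed at 27 ± 1 °C on a 12/12 h light−dark cycle with food and water ad libitum. Compounds were applied topically to the ear in acetone−CH2Cl2 (1:1). Edema was induced by TPA and quantified as the weight of ear biopsies taken 4 h after sample application. The ID50 is expressed in μmol/ear. Data are mean ± SEM.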

In assay [2] the test system is Mus musculus. Put plainly: Antiinflammatory activity against TPA-induced CD1 mouse ear edema model assessed as neutrophil infiltration by measuring myeloperoxidase content at 1 umol/ear administered topically 10 mins prior to TPA challenge measured after 4 hrs relative to control. The format is functional. In short, it runs like this:
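Male CD-1 mice (25−30 g), ear edema induced by TPA. Compounds were applied topically at 1 μmol/ear in acetone−CH2Cl2 (1:1). MPO activity, used as a marker of neutrophils, was measured in ear biopsies taken 4 h after application by an adapted Bradley/Suzuki method. Results are given as % MPO content, mean ± SEM, analysed by ANOVA with Dunnett test against control.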

Take `C=C1[C@H]2[C@@H]([C@@H]([C@@H](C)OC(C)=O)C(=O)[C@H]2OC(=O)[C@@H](C)CC)[C@H]([C@@]2(C)CO2)[C@@H](OC(=O)[C@@H](C)CC)[C@H]1OC(=O)/C=C(\C)CC`: the Activity entry is “Dose-dependent effect” in the assay on Mus musculus [1] and 19.05% with Mus musculus [2]. Besides, in the assay with Mus musculus [1], the ID50 amounted to 0.18 µmol.
Take `COc1ccc2c(c1)c(CC(=O)O)c(C)n2C(=O)c1ccc(Cl)cc1` [INDOMETHACIN]: the ID50 with Mus musculus [1] was 0.24 µmol. For the same compound, the Activity in the assay on Mus musculus [2] worked out at 8.83%.
As for `C=C1[C@H]2[C@@H](/C(=C/C)C(=O)[C@H]2OC(=O)[C@@H](C)CC)[C@H]([C@@]2(C)CO2)[C@@H](OC(=O)[C@@H](C)CC)[C@H]1OC(=O)/C=C(\C)CC`, the Activity entry was “Dose-dependent effect” with Mus musculus [1] and 11.07% with Mus musculus [2]. Also, the ID50 in the assay with Mus musculus [1] was found to be 0.55 µmol.
With `C=C1[C@@H]2CC(=O)[C@H]([C@@H](C)OC(C)=O)[C@H]2[C@H](C(C)C)[C@@H](OC(=O)[C@@H](C)CC)[C@H]1OC(=O)/C=C(\C)CC`, in the assay with Mus musculus [1], the Activity result was “Dose-dependent effect” and the ID50 amounted to 0.17 µmol. Besides, in the assay on Mus musculus [2], the Activity was 12.67%.
